pIC50: −log10 of the molar value. Active and inactive are the calls of the source. No cut-off for these calls is given here.
Columns and labels:
[1] = biological target: Tyrosine-protein kinase CSK (Homo sapiens) (UniProt P41240); test: Inhibition of CSK at 1 uM
Outline: (§1)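 Single-concentration (1 µM) selectivity screen run as an outsourced commercial panel of 45 kinases.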

[2] = biological target: Vascular endothelial growth factor receptor 1 (Homo sapiens) (UniProt P17948); test: Inhibition of FLT1 at 1 uM; outline: as §1
[3] = biological target: Protein kinase C alpha type (Homo sapiens) (UniProt P17252); test: Inhibition of PRKCA at 1 uM; outline: as §1
[4] = biological target: Mitogen-activated protein kinase 14 (Homo sapiens) (UniProt Q16539); test: Inhibition of MAPK14 at 1 uM; outline: as §1
[5] = biological target: Mitogen-activated protein kinase 3 (Homo sapiens) (UniProt P27361); test: Inhibition of MAPK3 at 1 uM; outline: as §1
[6] = biological target: Ribosomal protein S6 kinase beta-1 (Homo sapiens) (UniProt P23443); test: Inhibition of RPS6KB1 at 1 uM; outline: as §1
[7] = biological target: Dual specificity mitogen-activated protein kinase kinase 1 (Homo sapiens) (UniProt Q02750); test: Inhibition of MAP2K1 at 1 uM; outline: as §1
[8] = biological target: Cyclin-dependent kinase 2 (Homo sapiens) (UniProt P24941); test: Inhibition of CDK2/cyclin A at 1 uM; outline: as §1
[9] = biological target: Tyrosine-protein kinase Lck (Homo sapiens) (UniProt P06239); test: Inhibition of LCK at 1 uM; outline: as §1
[10] = biological target: Serine/threonine-protein kinase Sgk1 (Homo sapiens) (UniProt O00141); test: Inhibition of SGK at 1 uM; outline: as §1
[11] = biological target: Fibroblast growth factor receptor 1 (Homo sapiens) (UniProt P11362); test: Inhibition of FGFR1 at 1 uM; outline: as §1
[12] = biological target: Tyrosine-protein kinase Fyn (Homo sapiens) (UniProt P06241); test: Inhibition of FYN at 1 uM; outline: as §1
[13] = biological target: Macrophage colony-stimulating factor 1 receptor (Homo sapiens) (UniProt P07333); test: Inhibition of CSF1R at 1 uM; outline: as §1
[14] = biological target: RAC-alpha serine/threonine-protein kinase (Homo sapiens, UniProt P31749, C310A); test: Inhibition of AKT C310A mutant
Sequence of RAC-alpha serine/threonine-protein kinase (Homo sapiens, UniProt P31749, C310A) (P31749 whole entry C310A): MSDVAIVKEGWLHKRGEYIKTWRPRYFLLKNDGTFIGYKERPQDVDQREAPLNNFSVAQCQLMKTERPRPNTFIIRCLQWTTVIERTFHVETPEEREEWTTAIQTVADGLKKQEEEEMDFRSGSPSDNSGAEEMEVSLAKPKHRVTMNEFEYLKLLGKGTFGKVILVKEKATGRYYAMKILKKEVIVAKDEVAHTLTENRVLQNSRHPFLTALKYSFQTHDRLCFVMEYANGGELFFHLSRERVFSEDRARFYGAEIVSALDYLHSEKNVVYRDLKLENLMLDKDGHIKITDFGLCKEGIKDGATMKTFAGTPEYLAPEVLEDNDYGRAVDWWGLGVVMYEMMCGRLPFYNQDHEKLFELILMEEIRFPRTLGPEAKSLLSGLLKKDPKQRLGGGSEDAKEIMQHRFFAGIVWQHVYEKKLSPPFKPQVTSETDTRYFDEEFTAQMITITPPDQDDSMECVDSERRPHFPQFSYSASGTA

[15] = biological target: Hepatocyte growth factor receptor (Homo sapiens) (UniProt P08581); test: Inhibition of MET at 1 uM; outline: as §1
[16] = biological target: Focal adhesion kinase 1 (Homo sapiens) (UniProt Q05397); test: Inhibition of PTK2 at 1 uM; outline: as §1
[17] = biological target: Insulin receptor (Homo sapiens) (UniProt P06213); test: Inhibition of INSR at 1 uM; outline: as §1
[18] = biological target: High affinity nerve growth factor receptor (Homo sapiens) (UniProt P04629); test: Inhibition of NTRK1 at 1 uM; outline: as §1
[19] = biological target: RAC-beta serine/threonine-protein kinase (Homo sapiens) (UniProt P31751); test: Inhibition of AKT2 at 1 uM; outline: as §1
[20] = Cytotoxicity against human MDA468 cells expressing AKT; type: functional, cell-based, MDA-MB-468; settings: Homo sapiens, MDA-MB-468
[21] = biological target: cAMP-dependent protein kinase catalytic subunit alpha (Homo sapiens) (UniProt P17612); test: Inhibition of PRKACA at 1 uM; outline: as §1
[22] = biological target: T1, RAC-alpha serine/threonine-protein kinase (Homo sapiens, UniProt P31749); test: Inhibition of AKT1 at 1 uM; outline: as §1
T1 sequence (P31749 whole entry): as the sequence (P31749 whole entry C310A) above, with A310C counted along it

[23] = biological target: Epidermal growth factor receptor (Homo sapiens) (UniProt P00533); test: Inhibition of EGFR at 1 uM; outline: as §1
[24] = biological target: Serine/threonine-protein kinase Nek2 (Homo sapiens) (UniProt P51955); test: Inhibition of NEK2 at 1 uM; outline: as §1
[25] = biological target: Rho-associated protein kinase 1 (Homo sapiens) (UniProt Q13464); test: Inhibition of ROCK1 at 1 uM; outline: as §1
[26] = biological target: Proto-oncogene tyrosine-protein kinase Src (Homo sapiens) (UniProt P12931); test: Inhibition of SRC at 1 uM; outline: as §1
[27] = biological target: Platelet-derived growth factor receptor alpha (Homo sapiens) (UniProt P16234); test: Inhibition of PDGFRA at 1 uM; outline: as §1
Sequence of Platelet-derived growth factor receptor alpha (Homo sapiens) (P16234 whole entry): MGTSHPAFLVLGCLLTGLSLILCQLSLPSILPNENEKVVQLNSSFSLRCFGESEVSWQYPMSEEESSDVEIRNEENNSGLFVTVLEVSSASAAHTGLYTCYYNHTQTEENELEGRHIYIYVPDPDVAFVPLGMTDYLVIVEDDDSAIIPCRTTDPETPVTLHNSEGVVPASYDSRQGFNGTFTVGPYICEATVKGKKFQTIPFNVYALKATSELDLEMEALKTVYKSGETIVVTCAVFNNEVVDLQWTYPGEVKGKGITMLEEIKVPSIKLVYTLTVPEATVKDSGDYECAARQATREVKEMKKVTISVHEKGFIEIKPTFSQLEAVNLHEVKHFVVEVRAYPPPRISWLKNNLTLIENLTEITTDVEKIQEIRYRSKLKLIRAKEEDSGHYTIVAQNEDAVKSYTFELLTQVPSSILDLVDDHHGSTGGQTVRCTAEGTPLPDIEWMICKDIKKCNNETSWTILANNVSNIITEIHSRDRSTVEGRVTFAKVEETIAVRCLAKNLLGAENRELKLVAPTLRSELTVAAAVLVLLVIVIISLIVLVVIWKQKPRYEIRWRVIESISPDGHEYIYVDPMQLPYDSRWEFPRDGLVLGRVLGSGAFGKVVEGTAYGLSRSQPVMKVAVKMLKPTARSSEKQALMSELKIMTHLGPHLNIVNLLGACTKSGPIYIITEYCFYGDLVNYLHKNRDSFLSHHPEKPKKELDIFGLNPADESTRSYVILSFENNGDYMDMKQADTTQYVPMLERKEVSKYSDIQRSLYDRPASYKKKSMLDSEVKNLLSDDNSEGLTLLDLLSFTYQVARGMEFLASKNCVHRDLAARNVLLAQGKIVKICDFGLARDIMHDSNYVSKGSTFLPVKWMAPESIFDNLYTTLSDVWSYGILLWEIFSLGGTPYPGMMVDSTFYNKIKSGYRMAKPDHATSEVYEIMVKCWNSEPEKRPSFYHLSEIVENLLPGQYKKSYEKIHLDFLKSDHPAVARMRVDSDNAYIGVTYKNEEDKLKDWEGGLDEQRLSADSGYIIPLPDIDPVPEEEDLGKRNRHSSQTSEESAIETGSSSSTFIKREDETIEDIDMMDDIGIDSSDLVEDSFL

[28] = biological target: Tyrosine-protein kinase BTK (Homo sapiens) (UniProt Q06187); test: Inhibition of BTK at 1 uM; outline: as §1
Sequence of Tyrosine-protein kinase BTK (Homo sapiens) (Q06187 whole entry): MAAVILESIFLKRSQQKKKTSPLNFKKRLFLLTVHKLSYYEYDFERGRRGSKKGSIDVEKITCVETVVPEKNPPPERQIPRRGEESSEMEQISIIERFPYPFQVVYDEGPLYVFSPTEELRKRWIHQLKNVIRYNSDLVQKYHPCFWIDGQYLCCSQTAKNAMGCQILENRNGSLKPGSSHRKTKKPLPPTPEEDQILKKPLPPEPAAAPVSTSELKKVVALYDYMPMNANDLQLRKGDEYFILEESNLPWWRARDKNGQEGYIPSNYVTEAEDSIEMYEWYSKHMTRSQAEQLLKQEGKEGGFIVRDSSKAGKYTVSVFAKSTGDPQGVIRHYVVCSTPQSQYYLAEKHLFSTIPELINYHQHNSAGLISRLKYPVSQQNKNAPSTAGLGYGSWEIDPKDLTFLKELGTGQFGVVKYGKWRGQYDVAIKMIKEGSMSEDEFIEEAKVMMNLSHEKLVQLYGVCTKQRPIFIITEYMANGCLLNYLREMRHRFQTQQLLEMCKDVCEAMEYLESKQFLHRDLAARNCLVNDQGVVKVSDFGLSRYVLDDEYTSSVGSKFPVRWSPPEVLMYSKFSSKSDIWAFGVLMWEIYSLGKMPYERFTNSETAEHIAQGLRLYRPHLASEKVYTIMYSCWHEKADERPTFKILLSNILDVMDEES

[29] = biological target: Insulin-like growth factor 1 receptor (Homo sapiens) (UniProt P08069); test: Inhibition of IGF1R at 1 uM; outline: as §1
[30] = biological target: Cyclin-dependent kinase 1/cyclin B1 (Homo sapiens) (UniProt P06493+P14635); test: Inhibition of CDK1/cyclin B at 1 uM; type: protein-complex assay; outline: as §1
[31] = biological target: RAC-alpha serine/threonine-protein kinase (Homo sapiens, UniProt P31749, C296A); test: Inhibition of AKT C296A mutant
Sequence of RAC-alpha serine/threonine-protein kinase (Homo sapiens, UniProt P31749, C296A) (P31749 whole entry C296A): as the sequence (P31749 whole entry C310A) above, with C296A, A310C counted along it

[32] = biological target: Mitogen-activated protein kinase 1 (Homo sapiens) (UniProt P28482); test: Inhibition of MAPK1 at 1 uM; outline: as §1
[33] = biological target: Protein kinase C theta type (Homo sapiens) (UniProt Q04759); test: Inhibition of PRKCQ at 1 uM; outline: as §1
[34] = biological target: Tyrosine-protein kinase Yes (Homo sapiens) (UniProt P07947); test: Inhibition of YES1 at 1 uM; outline: as §1
Sequence of Tyrosine-protein kinase Yes (Homo sapiens) (P07947 2-543 limits assumed): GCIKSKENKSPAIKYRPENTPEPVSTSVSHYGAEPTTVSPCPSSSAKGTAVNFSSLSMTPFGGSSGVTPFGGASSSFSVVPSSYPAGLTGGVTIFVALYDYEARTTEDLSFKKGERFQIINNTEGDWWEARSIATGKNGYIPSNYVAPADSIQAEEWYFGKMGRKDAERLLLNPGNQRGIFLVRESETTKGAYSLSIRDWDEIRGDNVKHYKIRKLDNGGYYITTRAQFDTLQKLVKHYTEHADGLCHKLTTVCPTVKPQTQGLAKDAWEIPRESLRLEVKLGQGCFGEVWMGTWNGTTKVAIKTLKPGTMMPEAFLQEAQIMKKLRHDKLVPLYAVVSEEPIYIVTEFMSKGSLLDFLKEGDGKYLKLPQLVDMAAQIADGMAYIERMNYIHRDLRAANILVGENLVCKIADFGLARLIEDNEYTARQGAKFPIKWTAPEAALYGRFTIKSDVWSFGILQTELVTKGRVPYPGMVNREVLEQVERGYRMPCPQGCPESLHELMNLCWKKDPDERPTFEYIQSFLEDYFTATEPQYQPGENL

[35] = biological target: Tyrosine-protein kinase SYK (Homo sapiens) (UniProt P43405); test: Inhibition of SYK at 1 uM; outline: as §1
[36] = biological target: T1, RAC-alpha serine/threonine-protein kinase; test: Inhibition of AKT
[37] = biological target: Serine/threonine-protein kinase PLK1 (Homo sapiens) (UniProt P53350); test: Inhibition of PLK1 at 1 uM; outline: as §1
[38] = biological target: Vascular endothelial growth factor receptor 2 (Homo sapiens) (UniProt P35968); test: Inhibition of KDR at 1 uM; outline: as §1
[39] = biological target: Receptor-type tyrosine-protein kinase FLT3 (Homo sapiens) (UniProt P36888); test: Inhibition of FLT3 at 1 uM; outline: as §1
[40] = biological target: Mitogen-activated protein kinase kinase kinase kinase 5 (Homo sapiens) (UniProt Q9Y4K4); test: Inhibition of MAP4K5 at 1 uM; outline: as §1
Sequence of Mitogen-activated protein kinase kinase kinase kinase 5 (Homo sapiens) (Q9Y4K4 whole entry, looked up): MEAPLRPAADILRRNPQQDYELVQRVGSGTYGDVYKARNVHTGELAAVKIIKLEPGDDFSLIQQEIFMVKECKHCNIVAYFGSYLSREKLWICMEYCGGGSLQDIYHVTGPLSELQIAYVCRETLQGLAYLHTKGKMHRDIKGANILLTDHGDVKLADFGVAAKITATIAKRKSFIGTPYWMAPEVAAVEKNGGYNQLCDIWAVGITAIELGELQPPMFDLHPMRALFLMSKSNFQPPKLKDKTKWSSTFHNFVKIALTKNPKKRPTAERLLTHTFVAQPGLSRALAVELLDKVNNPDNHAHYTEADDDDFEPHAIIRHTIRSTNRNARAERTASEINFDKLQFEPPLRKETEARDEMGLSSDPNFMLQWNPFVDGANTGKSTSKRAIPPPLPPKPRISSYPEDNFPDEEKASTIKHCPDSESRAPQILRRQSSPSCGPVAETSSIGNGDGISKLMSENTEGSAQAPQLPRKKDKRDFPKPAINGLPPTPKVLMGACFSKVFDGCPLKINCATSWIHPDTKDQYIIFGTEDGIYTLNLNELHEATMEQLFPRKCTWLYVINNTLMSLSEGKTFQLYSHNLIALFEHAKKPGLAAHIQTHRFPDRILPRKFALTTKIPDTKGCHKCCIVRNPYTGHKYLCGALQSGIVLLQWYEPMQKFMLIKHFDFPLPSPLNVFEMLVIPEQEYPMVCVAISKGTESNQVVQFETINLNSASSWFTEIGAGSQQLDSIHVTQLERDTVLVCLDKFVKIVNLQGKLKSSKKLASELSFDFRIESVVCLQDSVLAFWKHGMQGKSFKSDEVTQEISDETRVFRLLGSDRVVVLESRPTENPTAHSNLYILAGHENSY

[41] = biological target: Ephrin type-A receptor 1 (Homo sapiens) (UniProt P21709); test: Inhibition of EPHA1 at 1 uM; outline: as §1
[42] = biological target: Tyrosine-protein kinase Lyn (Homo sapiens) (UniProt P07948); test: Inhibition of LYN A at 1 uM; outline: as §1
[43] = biological target: Tyrosine-protein kinase ABL1 (Homo sapiens) (UniProt P00519); test: Inhibition of ABL1 at 1 uM; outline: as §1
Sequence of Tyrosine-protein kinase ABL1 (Homo sapiens) (P00519 whole entry): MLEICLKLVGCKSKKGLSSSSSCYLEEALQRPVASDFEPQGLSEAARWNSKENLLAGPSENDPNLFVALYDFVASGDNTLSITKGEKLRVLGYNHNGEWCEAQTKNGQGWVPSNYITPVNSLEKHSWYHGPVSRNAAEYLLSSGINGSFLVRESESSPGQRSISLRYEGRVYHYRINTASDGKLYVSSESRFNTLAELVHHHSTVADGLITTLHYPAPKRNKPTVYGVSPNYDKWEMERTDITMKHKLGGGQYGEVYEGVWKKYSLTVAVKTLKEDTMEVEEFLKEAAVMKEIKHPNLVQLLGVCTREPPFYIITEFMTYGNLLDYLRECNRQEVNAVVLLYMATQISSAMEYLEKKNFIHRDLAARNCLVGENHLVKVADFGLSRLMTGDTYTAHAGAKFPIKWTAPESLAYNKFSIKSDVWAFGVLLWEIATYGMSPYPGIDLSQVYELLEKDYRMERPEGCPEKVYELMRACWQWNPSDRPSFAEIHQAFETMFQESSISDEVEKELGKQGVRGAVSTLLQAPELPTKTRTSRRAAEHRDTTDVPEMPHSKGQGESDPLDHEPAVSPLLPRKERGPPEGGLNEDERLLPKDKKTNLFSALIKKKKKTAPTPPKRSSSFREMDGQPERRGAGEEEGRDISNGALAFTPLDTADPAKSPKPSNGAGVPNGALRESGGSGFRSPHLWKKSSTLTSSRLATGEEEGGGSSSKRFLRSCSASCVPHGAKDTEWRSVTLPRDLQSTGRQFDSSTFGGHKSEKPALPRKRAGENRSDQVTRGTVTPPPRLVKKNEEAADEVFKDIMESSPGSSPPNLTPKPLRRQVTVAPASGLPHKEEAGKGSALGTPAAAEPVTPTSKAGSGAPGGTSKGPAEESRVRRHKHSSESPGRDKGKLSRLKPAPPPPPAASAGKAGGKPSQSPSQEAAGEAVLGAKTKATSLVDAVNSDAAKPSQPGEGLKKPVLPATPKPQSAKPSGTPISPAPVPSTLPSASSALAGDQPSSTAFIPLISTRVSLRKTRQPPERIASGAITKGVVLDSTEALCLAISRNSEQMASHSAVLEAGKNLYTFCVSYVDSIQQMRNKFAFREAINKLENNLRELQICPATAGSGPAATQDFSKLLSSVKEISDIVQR

[44] = system: RAC-alpha serine/threonine-protein kinase (Homo sapiens), P31749 [C296A,C310A]; test: Inhibition of AKT C296A/C310A mutant up to 40 uM
Sequence of RAC-alpha serine/threonine-protein kinase (Homo sapiens), P31749 [C296A,C310A] (P31749 whole entry C296A/C310A): as the sequence (P31749 whole entry C310A) above, with C296A counted along it

[45] = biological target: Serine/threonine-protein kinase Chk1 (Homo sapiens) (UniProt O14757); test: Inhibition of CHEK1 at 1 uM; outline: as §1
[46] = biological target: Aurora kinase A (Homo sapiens) (UniProt O14965); test: Inhibition of STK6 at 1 uM; outline: as §1
[47] = biological target: Receptor tyrosine-protein kinase erbB-4 (Homo sapiens) (UniProt Q15303); test: Inhibition of ERBB4 at 1 uM; outline: as §1
[48] = biological target: Platelet-derived growth factor receptor beta (Homo sapiens) (UniProt P09619); test: Inhibition of PDGFRB at 1 uM; outline: as §1
[49] = biological target: Inhibitor of nuclear factor kappa-B kinase subunit beta (Homo sapiens) (UniProt O14920); test: Inhibition of IKBKB at 1 uM; outline: as §1

C[C@H]1O[C@@H]2CC(=O)O[C@@H]2C2=C1C(=O)c1c(ccc([C@H]3C[C@@H](N(C)C)[C@H](O)[C@@H](C)O3)c1O)C2=O [LACTOQUINOMYCIN]
inhibition [1]: 0%
inhibition [2]: 29%
inhibition [3]: 16%
inhibition [4]: 49%
inhibition [5]: 7%
inhibition [6]: 16%
inhibition [7]: 0%
inhibition [8]: 0%
inhibition [9]: 0%
inhibition [10]: 20%
inhibition [11]: 38%
inhibition [12]: 17%
inhibition [13]: 6%
pIC50 [14]: 4.41
inhibition [15]: 14%
inhibition [16]: 12%
inhibition [17]: 1%
inhibition [18]: 14%
inhibition [19]: 99%
pIC50 [20]: 7.30
inhibition [21]: 0%
inhibition [22]: 92%
inhibition [23]: 26%
inhibition [24]: 0%
inhibition [25]: 1%
inhibition [26]: 0%
inhibition [27]: 15%
inhibition [28]: 1%
inhibition [29]: 2%
inhibition [30]: 2%
pIC50 [31]: 4.52
inhibition [32]: 6%
inhibition [33]: 22%
inhibition [34]: 14%
inhibition [35]: 2%
pIC50 [36]: 6.83
inhibition [37]: 0%
inhibition [38]: 21%
inhibition [39]: 4%
inhibition [40]: 34%
inhibition [41]: 8%
inhibition [42]: 3%
inhibition [43]: 0%
Activity [44]: inactive
inhibition [45]: 10%
inhibition [46]: 17%
inhibition [47]: 5%
inhibition [48]: 32%
inhibition [49]: 41%
